The results in this text go back to ChEMBL document CHEMBL1649278, “Characterization of a new metallo-beta-lactamase gene, bla(NDM-1), and a novel erythromycin esterase gene carried on a unique genetic structure in Klebsiella pneumoniae sequence type 14 from India” (2009).

SMILES strings stand for the structures. ≈ marks a conversion by molar mass, not a printed value.

Test [1] concerns Escherichia coli. Nature of the test: Antibacterial activity against Escherichia coli J53 harboring beta-lactamase NDM-1 by Etest method. Format: functional. In outline:
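Transconjugant of E. coli J53 recipient, mated with donor on blood agar without selection for 18 h. Selected on MacConkey agar with sodium azide (100 μg/ml) plus ceftazidime (8 μg/ml). Transfer confirmed by indole test and PCR for the MBL gene. Susceptibility read by Etest.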

For test [2], the system named is Escherichia coli. Kind of test: Antibacterial activity against Escherichia coli J53 by Etest method. Format: functional.
The subject of test [3] is Escherichia coli. Nature of the test: Antibacterial activity against Escherichia coli TOP10 harboring beta-lactamase NDM-1 by Etest method. In kind it is functional. In outline:
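Fragments from BamHI, EcoRI or HindIII digests of K. pneumoniae 05-506 DNA were cloned into vector pK18 and electroporated into E. coli TOP10. Transformants were selected on LB agar with X-gal (30 μg/ml), ceftazidime (6 μg/ml) and kanamycin (25 μg/ml). Susceptibility read by Etest.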

For test [4], the system named is Klebsiella pneumoniae. Kind of test: Antibacterial activity against Klebsiella pneumoniae 05-560 by Etest method. In kind it is functional.
The test system of test [5] is Escherichia coli. Kind of test: Antibacterial activity against Escherichia coli NF-NDM-1 by Etest method. Format: functional.
In test [6] the test system is Escherichia coli. Nature of the test: Antibacterial activity against Escherichia coli TOP10 by Etest method. In kind it is functional.
Test [7] relates to Klebsiella pneumoniae. Nature of the test: Activity of Klebsiella pneumoniae 05-560 beta-lactamase IMP1 by spectrophotometry.
For test [8], the system named is Klebsiella pneumoniae. Nature of the test: Ratio of Kcat to Km for Klebsiella pneumoniae 05-560 beta-lactamase IMP1.

Take `C[C@@H](O)[C@H]1C(=O)N2C(C(=O)O)=C(S[C@@H]3CN[C@H](C(=O)Nc4cccc(C(=O)O)c4)C3)[C@H](C)[C@H]12`: the MIC (as a rule, the least concentration at which growth counts as inhibited) is more than 32 µg/mL in test [1]; 0.5 µg/mL (≈ 1.05 µM) in test [2]; 24 µg/mL (≈ 50.5 µM) in test [3]; more than 256 µg/mL in test [4]; more than 32 µg/mL in test [5]; 0.125 µg/mL (≈ 0.263 µM) in test [6].
On to `CO/N=C(\C(=O)N[C@@H]1C(=O)N2C(C(=O)[O-])=C(C[N+]3(C)CCCC3)CS[C@H]12)c1csc(N)n1`, for which the MIC is 24 µg/mL (≈ 49.9 µM) in test [1], 8 µg/mL (≈ 16.6 µM) in test [3], more than 256 µg/mL in test [4] and 24 µg/mL (≈ 49.9 µM) in test [5]. Further, the Km (commonly the concentration of substrate that gives half-maximal velocity) in test [7] came to 11 µM. The catalytic constant (kcat) – broadly, the maximal rate divided by the concentration of active sites – in test [7] was 7 s⁻¹. Further, the specificity constant (kcat/Km) (in general, the turnover number divided by the Michaelis constant) in test [8] turned out to be 0.66 s⁻¹ µM⁻¹.
For `CC1(C)S[C@@H]2[C@H](NC(=O)Cc3ccccc3)C(=O)N2[C@H]1C(=O)O`, in test [7], the Km worked out at 520 µM and the turnover number (kcat) is 320 s⁻¹. Also, in test [8], the kcat/Km worked out at 0.62 s⁻¹ µM⁻¹.
Consider `CC1(C)S[C@@H]2[C@H](NC(=O)[C@H](N)c3ccccc3)C(=O)N2[C@H]1C(=O)O` [AMPICILLIN], for which the minimum inhibitory concentration (MIC) in test [1] is more than 256 µg/mL; in test [2], 4 µg/mL (≈ 11.4 µM); in test [3], more than 256 µg/mL; in test [4], more than 256 µg/mL; in test [5] it was more than 256 µg/mL; in test [6], 12 µg/mL (≈ 34.3 µM). Further, in test [7], the Km worked out at 200 µM. In addition, the kcat in test [7] turned out to be 950 s⁻¹. In addition, in test [8], the catalytic efficiency (kcat/Km) was 4.8 s⁻¹ µM⁻¹.
In the case of `C[C@H]1[C@H](NC(=O)/C(=N\OC(C)(C)C(=O)O)c2csc(N)n2)C(=O)N1S(=O)(=O)O` [AZTREONAM], the MIC is 24 µg/mL (≈ 55.1 µM) in test [1], 0.25 µg/mL (≈ 0.574 µM) in test [3], more than 256 µg/mL in test [4] and 24 µg/mL (≈ 55.1 µM) in test [5]. The Michaelis constant (Km) in test [7] is more than 1000 µM. For the same molecule, in test [7], the kcat was more than 0.01 s⁻¹. The catalytic efficiency (kcat/Km) in test [8] was less than 0.0001 s⁻¹ µM⁻¹.
For `CO/N=C(\C(=O)N[C@@H]1C(=O)N2C(C(=O)O)=C(COC(C)=O)CS[C@H]12)c1csc(N)n1` [CEFOTAXIME], the minimum inhibitory concentration (MIC) was more than 256 µg/mL in test [1]; 0.064 µg/mL (≈ 0.141 µM) in test [2]; more than 256 µg/mL in test [3]; more than 256 µg/mL in test [4]; more than 256 µg/mL in test [5]; 0.125 µg/mL (≈ 0.274 µM) in test [6]. In addition, in test [7], the Km is 4 µM. The kcat in test [7] turned out to be 1.3 s⁻¹. For the same molecule, the catalytic efficiency (kcat/Km) in test [8] was 0.35 s⁻¹ µM⁻¹.
For the molecule `CO[C@@]1(NC(=O)Cc2cccs2)C(=O)N2C(C(=O)O)=C(COC(N)=O)CS[C@@H]21` [CEFOXITIN], the MIC in test [1] is more than 256 µg/mL; in test [2], 2 µg/mL (≈ 4.68 µM); in test [3] it was more than 256 µg/mL; in test [4] it was more than 256 µg/mL; in test [5] it was more than 256 µg/mL; in test [6] it was 4 µg/mL (≈ 9.36 µM). The catalytic efficiency (kcat/Km) in test [8] was found to be 2 s⁻¹ µM⁻¹.
In the case of `CC(C)(O/N=C(\C(=O)N[C@@H]1C(=O)N2C(C(=O)[O-])=C(C[n+]3ccccc3)CS[C@H]12)c1csc(N)n1)C(=O)O` [CEFTAZIDIME], the MIC is more than 256 µg/mL in test [1]; 0.125 µg/mL (≈ 0.229 µM) in test [2]; more than 256 µg/mL in test [3]; more than 256 µg/mL in test [4]; more than 256 µg/mL in test [5]; 1 µg/mL (≈ 1.83 µM) in test [6]. Besides, the Michaelis constant (Km) in test [7] turned out to be 44 µM. For the same molecule, in test [7], the kcat was 8 s⁻¹. Moreover, the specificity constant (kcat/Km) in test [8] turned out to be 0.18 s⁻¹ µM⁻¹.
